Tests used:
[1] = Cytotoxicity against wild type human Saos2 cells assessed as cell mortality at 0.1 to 5 ug/mL after 4 hrs by trypan blue staining-based flow cytometric analysis; details: saos-2, 4 h
Summary of the method: (§1)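 Trypan blue exclusion read by flow cytometry. Cells exposed to voacamine at 0.1, 1.0 or 5.0 μg/mL (in DMSO; DMSO-only cultures as extra control) for 4 or 24 h, resuspended in ice-cold PBS, stained with trypan blue (final 0.8 μM) and analysed at once; % dead cells. Three independent experiments, mean ± SD.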

[2] = Cytotoxicity against doxorubicin-resistant human Saos2 cells assessed as cell mortality at 0.1 to 5 ug/mL after 4 hrs by trypan blue staining-based flow cytometric analysis; details: saos-2, 4 h; summary of the method: as §1
[3] = Cytotoxicity against P-gp-deficient human Me30966 cells assessed as cell mortality at 0.1 to 5 ug/mL after 4 hrs by trypan blue staining-based flow cytometric analysis; format: ADME; summary of the method: as §1
[4] = Cytotoxicity against wild type human Saos2 cells assessed as cell mortality at 5 ug/mL after 24 hrs by trypan blue staining-based flow cytometric analysis; details: saos-2, 24 h; summary of the method: as §1
[5] = Cytotoxicity against doxorubicin-resistant human Saos2 cells assessed as cell mortality at 5 ug/mL after 24 hrs by trypan blue staining-based flow cytometric analysis; details: saos-2, 24 h; summary of the method: as §1
[6] = Cytotoxicity against P-gp-deficient human Me30966 cells assessed as cell mortality at 5 ug/mL after 24 hrs by trypan blue staining-based flow cytometric analysis; format: ADME; summary of the method: as §1
[7] = Cytotoxicity against human AG1522 cells assessed as cell mortality at 5 ug/mL after 24 hrs by trypan blue staining-based flow cytometric analysis; summary of the method: as §1
[8] = Cytotoxicity against human AG1522 cells assessed as cell mortality at 0.1 to 5 ug/mL after 4 hrs by trypan blue staining-based flow cytometric analysis; summary of the method: as §1
[9] = biological target: T1, ATP-dependent translocase ABCB1 (Homo sapiens, UniProt P08183); assay: Inhibition of p-gp in doxorubicin-resistant human Saos2 cells assessed as increase in doxorubicin uptake at 1 ug/mL after 3 hrs by flow cytometric analysis; format: cell-based; details: saos-2, 3 h
T1 sequence (P08183 whole entry): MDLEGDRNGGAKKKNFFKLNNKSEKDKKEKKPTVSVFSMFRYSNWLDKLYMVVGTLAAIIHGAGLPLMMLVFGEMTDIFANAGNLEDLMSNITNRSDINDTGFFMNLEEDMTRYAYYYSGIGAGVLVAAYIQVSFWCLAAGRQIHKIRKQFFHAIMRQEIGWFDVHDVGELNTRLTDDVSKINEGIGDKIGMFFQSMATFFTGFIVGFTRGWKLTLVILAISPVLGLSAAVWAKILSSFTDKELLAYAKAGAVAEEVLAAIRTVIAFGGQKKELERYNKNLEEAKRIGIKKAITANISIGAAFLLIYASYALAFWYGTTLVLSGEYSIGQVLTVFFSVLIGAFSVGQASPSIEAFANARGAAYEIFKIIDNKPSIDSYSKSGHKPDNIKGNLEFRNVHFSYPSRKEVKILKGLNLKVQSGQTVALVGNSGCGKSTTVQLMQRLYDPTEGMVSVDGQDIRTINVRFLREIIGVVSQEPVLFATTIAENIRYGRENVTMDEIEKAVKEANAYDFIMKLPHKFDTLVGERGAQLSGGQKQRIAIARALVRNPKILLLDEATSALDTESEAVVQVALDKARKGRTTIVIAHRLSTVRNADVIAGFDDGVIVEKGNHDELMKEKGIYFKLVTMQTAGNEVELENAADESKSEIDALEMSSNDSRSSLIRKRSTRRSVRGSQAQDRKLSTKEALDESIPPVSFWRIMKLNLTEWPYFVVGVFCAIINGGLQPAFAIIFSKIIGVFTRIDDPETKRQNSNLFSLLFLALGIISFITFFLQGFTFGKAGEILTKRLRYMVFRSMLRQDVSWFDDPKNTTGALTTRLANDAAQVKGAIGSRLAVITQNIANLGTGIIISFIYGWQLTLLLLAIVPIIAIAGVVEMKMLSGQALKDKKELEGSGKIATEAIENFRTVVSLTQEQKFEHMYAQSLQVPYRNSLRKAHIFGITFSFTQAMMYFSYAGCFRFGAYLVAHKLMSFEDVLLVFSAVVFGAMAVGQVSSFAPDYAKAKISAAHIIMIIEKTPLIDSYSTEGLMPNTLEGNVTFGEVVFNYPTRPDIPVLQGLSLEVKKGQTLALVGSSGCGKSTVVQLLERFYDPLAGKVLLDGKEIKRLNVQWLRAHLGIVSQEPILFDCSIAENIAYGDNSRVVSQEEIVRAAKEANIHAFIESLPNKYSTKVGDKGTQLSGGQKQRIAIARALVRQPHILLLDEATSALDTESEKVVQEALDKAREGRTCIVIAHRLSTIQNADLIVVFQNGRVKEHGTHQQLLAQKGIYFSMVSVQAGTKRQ
Summary of the method: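 Doxorubicin accumulation by flow cytometry. Osteosarcoma or melanoma cells exposed for 3 h to doxorubicin 1.0 μg/mL alone, with voacamine 1.0 μg/mL, or with cyclosporin A 5.0 μM (control). Cells detached with EDTA/trypsin (10^6 cells/mL), resuspended in ice-cold PBS, 488 nm excitation. Three independent experiments, mean ± SD.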

[10] = biological target: T1, ATP-dependent translocase ABCB1; assay: Inhibition of p-gp in doxorubicin-resistant human Saos2 cells assessed as increase in intracellular doxorubicin retention at 1 ug/mL after 2 hrs by flow cytometric analysis; format: cell-based; details: saos-2, 2 h
Summary of the method: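 Efflux by flow cytometry. Cells loaded 1 h with 1.0 μg/mL doxorubicin, washed in PBS, then reincubated 2 h at 37 °C in drug-free medium with or without voacamine (1.0 μg/mL) or cyclosporin A (5.0 μM). Detached, resuspended in ice-cold PBS, analysed for retained doxorubicin fluorescence. Three independent experiments, mean ± SD.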

[11] = biological target: T1, ATP-dependent translocase ABCB1; assay: Inhibition of p-gp in doxorubicin-resistant human Saos2 cells assessed as intracellular doxorubicin distribution in nuclei at 1 ug/mL after 2 to 3 hrs by laser scanning confocal microscopic analysis; format: cell-based; details: saos-2
Summary of the method: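 Living SAOS-2-DX cells, with SAOS-2-WT for reference, treated with doxorubicin alone or with voacamine or cyclosporin A as in the flow cytometry uptake/efflux protocol. Intracellular, including nuclear, doxorubicin fluorescence located by laser scanning confocal microscopy.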

[12] = Cytotoxicity against doxorubicin-resistant human Saos2 cells assessed as effect on cell survival up to 1 ug/mL after 72 hrs by MTT assay; format: cell-based; details: saos-2, 72 h
Summary of the method: (§2)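 MTT survival assay. Cells seeded 24 h beforehand (1 × 10^4 SAOS-2-DX or 5 × 10^3 Me30966 per well). Voacamine 0.5 or 1.0 μg/mL given alone or 30 min before doxorubicin (Me30966: 0.1 or 0.5 μg/mL; SAOS-2-DX: 0.5 or 1.0 μg/mL). Read at 24 h for Me30966 and 72 h for SAOS-2-DX. Three independent experiments, mean ± SD.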

P-gp (ABCB1) = P-gp (ABCB1) (Homo sapiens, UniProt P08183); assay: Inhibition of p-gp in doxorubicin-resistant human Saos2 cells assessed as potentiation of doxorubicin-induced cytotoxicity by measuring cell survival at 1 ug/mL pretreated for 30 mins followed by 0.5 ug/mL doxorubicin addition measured after 72 hrs by MTT assay relative to doxorubicin-treated cell; format: cell-based, SAOS-2; details: probe doxorubicin, read-out: Survival; summary of the method: as §2
P-gp (ABCB1), sequence (P08183 whole entry): as above

[13] = biological target: T1, ATP-dependent translocase ABCB1; assay: Inhibition of p-gp in doxorubicin-resistant human Saos2 cells assessed as potentiation of doxorubicin-induced cytotoxicity by measuring cell survival at 0.5 ug/mL pretreated for 30 mins followed by 0.5 ug/mL doxorubicin addition measured after 72 hrs by MTT assay relative to doxorubicin-treated cell; format: cell-based; details: saos-2, 72 h; summary of the method: as §2
[14] = biological target: T1, ATP-dependent translocase ABCB1; assay: Inhibition of p-gp in doxorubicin-resistant human Saos2 cells assessed as potentiation of doxorubicin-induced cytotoxicity by measuring cell survival at 0.5 ug/mL pretreated for 30 mins followed by 1 ug/mL doxorubicin addition measured after 72 hrs by MTT assay relative to doxorubicin-treated cell; format: cell-based; details: saos-2, 72 h; summary of the method: as §2
[15] = biological target: T1, ATP-dependent translocase ABCB1; assay: Inhibition of p-gp in doxorubicin-resistant human Saos2 cells assessed as potentiation of doxorubicin-induced cytotoxicity by measuring cell survival at 1 ug/mL pretreated for 30 mins followed by 1 ug/mL doxorubicin addition measured after 72 hrs by MTT assay relative to doxorubicin-treated cell; format: cell-based; details: saos-2, 72 h; summary of the method: as §2
[16] = Cytotoxicity against P-gp-deficient human Me30966 cells assessed as effect on cell survival at 0.5 to 1 ug/mL pretreated for 30 mins followed by 1 ug/mL doxorubicin addition measured after 24 hrs by MTT assay relative to doxorubicin-treated cell; format: ADME, cell-based
[17] = Cytotoxicity against doxorubicin-resistant human Saos2 cells assessed as induction of morphological changes at 1 ug/mL by phase contrast microscopic analysis; format: cell-based; details: saos-2
Summary of the method: (§3)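 Monolayers viewed by phase contrast microscopy against untreated controls. SAOS-2-DX given 1.0 μg/mL voacamine plus 1.0 μg/mL doxorubicin; Me30966 given 1.0 μg/mL voacamine plus 0.5 μg/mL doxorubicin.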

[18] = Cytotoxicity against P-gp-deficient human Me30966 cells assessed as induction of morphological changes at 1 ug/mL by phase contrast microscopic analysis; format: ADME, cell-based; summary of the method: as §3
[19] = biological target: T1, ATP-dependent translocase ABCB1; assay: Inhibition of p-gp in doxorubicin-resistant human Saos2 cells assessed as potentiation of 1 ug/mL doxorubicin-induced cytotoxicity by measuring induction of morphological changes at 1 ug/mL by phase contrast microscopic analysis; format: cell-based; details: saos-2; summary of the method: as §3

CC=C1CN(C)C2Cc3c([nH]c4ccccc34)C(c3cc4[nH]c5c(c4cc3OC)CCN3CC4CC(CC)C3C5(C(=O)OC)C4)CC1C2C(=O)OC (stereo not given) [VOACAMINE]
Toxic: Activity [4] | Activity [5] | Activity [6] | Activity [7]
Active: inhibition (INH) [9] | inhibition (INH) [10] | inhibition (INH) [11] | inhibition (INH) [13] | inhibition (INH) [14] | inhibition (INH) [15] | inhibition (INH) [19]
Non-toxic: Activity [1] | Activity [2] | Activity [3] | Activity [8] | Activity [12] | Activity [16] | Activity [17] | Activity [18]
50%: viability at 72 h, 1 ug/mL (P-gp (ABCB1))
